Compound activity deposited in PubChem by The Scripps Research Institute Molecular Screening Center.
NOD2-RIPK2 inh = blocks binding of human NOD2 to RIPK2; AID 624267; O43353; inhibition, % at 4.98 µM; 360,000 tested, 0.38% active; CHO BLA complementation NOD2-RIPK2, CCF4 ratio; in the data active = inhibition above about 21%;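 also: 0% = vehicle only and 100% = reference blocker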
MC4R ag barr = agonists of human melanocortin 4 receptor (MC4R) beta-arrestin; P32245; U2OS MC4R beta-arrestin complementation, luminescence; percent of melanotan II response, DMSO zero; activation, % at 8.9 µM; 360,000 tested, 0.98% active; AID 540308;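 active = activation above a per-plate cutoff, the mean activation of sample wells on that plate plus 3 SD, cut at about 8% in these data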
TLR9-MyD88 inh = blocks human TLR9 binding to MyD88. AID 504734. CHO BLA complementation TLR9-MyD88, CCF4 FRET ratio. Q9NR96+Q99836. inhibition, % at 4.98 µM. 340,000 tested, 0.21% active;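 active = inhibition above the mean over all tested compounds plus 3 SD, cut at about 21% in these data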;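 also: 0% = DMSO only wells and 100% = clavulanate BLA inhibitor control wells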
TLR4 MyD88 comp = inhibitors of human TLR4-MyD88 binding | O00206+Q99836 | HeLa CL3-4 TLR4/MyD88 BLA complementation, FRET ratio | inhibition, % at 8.4 µM | 200,000 tested, 0.18% active | AID 861; in the data active = inhibition above about 25%;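 also: 0% = vehicle and 100% = reference inhibitor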
MC4R antagonist = antagonists of human melanocortin 4 receptor (MC4R) | inhibition, % at 6.5 µM | AID 540295 | MC4R-expressing cells, MTII-stimulated cAMP, LANCE TR-FRET | P32245 | 360,000 tested, 0.48% active;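 active = inhibition above its plate's cutoff, the mean of tested wells on that plate plus 3 SD, cut at about 29% in these data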;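 also: 0% = Melanotan II alone and 100% = Melanotan II plus saturating MCL0020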
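System: U2OS cells stably expressing human melanocortin 4 receptor (MC4R). Reagent: Melanotan II challenge after compound preincubation. Doses: 6.5 µM. Times: 30-min compound, 1-h challenge, 1-h detection, room temperature. Measured by: TR-FRET with Eu-cAMP and labeled anti-cAMP, 671 nm. Replicates: singlicate.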
TLR9-MyD88 conf = TLR9-MyD88 interaction inhibition, confirmation. shares compounds with TLR9-MyD88 inh. CHO TLR9/MyD88 BLA complementation, CCF4 FRET ratio. inhibition, % at 4.98 µM. 680 tested, 51% active;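 active = mean inhibition across three repeats above about 21% taken from the earlier screen, limit read from the data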;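 also: blue over green emission ratio reports constitutive TLR9 MyD88 association via BLA complementation; 0% = DMSO vehicle wells and 100% = clavulanate BLA inhibitor wells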
Target sequence (Q9NR96 whole entry, looked up): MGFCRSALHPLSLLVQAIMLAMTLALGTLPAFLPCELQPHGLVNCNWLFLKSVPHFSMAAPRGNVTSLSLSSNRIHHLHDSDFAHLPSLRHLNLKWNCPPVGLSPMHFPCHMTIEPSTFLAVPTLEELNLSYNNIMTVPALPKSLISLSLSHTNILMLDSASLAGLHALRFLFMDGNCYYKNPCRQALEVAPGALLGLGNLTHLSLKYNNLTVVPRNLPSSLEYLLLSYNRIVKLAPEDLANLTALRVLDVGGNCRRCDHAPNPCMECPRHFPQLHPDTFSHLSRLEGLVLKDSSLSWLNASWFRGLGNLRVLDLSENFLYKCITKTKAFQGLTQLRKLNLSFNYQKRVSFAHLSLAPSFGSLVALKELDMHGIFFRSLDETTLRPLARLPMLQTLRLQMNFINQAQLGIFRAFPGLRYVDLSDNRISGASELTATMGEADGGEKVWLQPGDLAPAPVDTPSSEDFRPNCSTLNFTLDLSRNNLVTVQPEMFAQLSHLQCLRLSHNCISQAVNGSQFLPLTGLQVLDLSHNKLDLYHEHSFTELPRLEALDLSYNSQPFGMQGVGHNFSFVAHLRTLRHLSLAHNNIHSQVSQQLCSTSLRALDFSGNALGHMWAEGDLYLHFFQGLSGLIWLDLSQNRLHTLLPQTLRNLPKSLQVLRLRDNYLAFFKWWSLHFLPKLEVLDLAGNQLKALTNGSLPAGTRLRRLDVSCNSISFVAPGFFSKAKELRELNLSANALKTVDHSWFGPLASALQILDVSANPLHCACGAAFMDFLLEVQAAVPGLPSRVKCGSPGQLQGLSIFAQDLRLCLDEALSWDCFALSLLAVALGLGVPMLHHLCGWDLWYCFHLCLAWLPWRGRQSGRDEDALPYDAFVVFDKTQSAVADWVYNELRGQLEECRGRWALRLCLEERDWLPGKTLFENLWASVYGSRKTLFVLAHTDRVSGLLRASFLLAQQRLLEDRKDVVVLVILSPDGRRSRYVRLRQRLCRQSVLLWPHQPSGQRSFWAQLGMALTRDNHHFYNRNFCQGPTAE
BLA counter = beta-lactamase reporter inhibition, counter-screen artifact. shares compounds with TLR9-MyD88 inh. CHO-BLA cells, CCF4 FRET ratio, BLA reporter. inhibition, % at 4.98 µM. 680 tested, 7% active. AID 540251;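 active = mean inhibition above a 50% cutoff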;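 also: counterscreen of TLR9-MyD88 hits on CMV-driven BLA in CHO-K1 cells; 0% = DMSO alone and 100% = clavulanate blocking BLA; higher means less blue over green ratio so more BLA blockade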
TLR9 CHO cytotox = counter-screen for TLR9-MyD88 inhibitors: cytotoxicity in CHO cells | shares compounds with TLR9-MyD88 inh | luminescence | inhibition, % at 4.98 µM | 680 tested, 39% active | AID 588336; in the data active = inhibition above about 11%
An asterisk follows results filed as active; nt = no result given. Hits are enriched below; roughly 1.8% of the tested compounds scored in any of these assays.

SMILES | NOD2-RIPK2 inh | MC4R ag barr | TLR9-MyD88 inh | TLR4 MyD88 comp | MC4R antagonist | TLR9-MyD88 conf | BLA counter | TLR9 CHO cytotox
N#Cc1ccc2c(=O)n(-c3ccccc3)sc2c1 | 0 | -4 | 39* | nt | 13 | 18 | -3 | 96*
COc1ccc(C(NC(=O)C2CCN(Cc3ccc(Oc4ccccc4)cc3)CC2)c2ccccc2C)cn1 (centres undefined) | 7 | 0 | nt | nt | 6 | nt | nt | nt
CCCCNC(=O)C(C1CCCCC1)N(CCN(C)C)C(=O)CCCN1C(=O)NC(c2ccc(-c3ccccc3)cc2)C(C(=O)OCc2ccccc2)=C1C (centres undefined) | nt | nt | -4 | nt | nt | nt | nt | nt
CC(C)N1C(=O)S/C(=C/c2ccc3c(c2)n(C)c(=O)n3C)C1=O | 2 | 0 | -4 | 2 | -2 | nt | nt | nt
N#CCC(=O)N/N=C/c1cccc(Oc2ccccc2)c1 | 2 | 0 | -10 | -5 | 4 | nt | nt | nt
Cc1ccc(S(=O)(=O)c2ccc([N+](=O)[O-])o2)cc1 | 93* | -3 | 44* | nt | 88* | 51* | 19 | 99*
COc1ccc(S(=O)(=O)N2CCCCC2)cc1NC(=O)Cn1cnc2c1c(=O)n(C)c(=O)n2C | 4 | -1 | -3 | nt | 1 | nt | nt | nt
COc1ccc(NS(=O)(=O)c2cc([N+](=O)[O-])ccc2N/N=C\c2c(C)[nH]c3ccccc23)cc1 | 9 | -3 | 6 | 10 | 0 | nt | nt | nt
O=C(OCn1ncc(Cl)c(Cl)c1=O)c1cccc(C(F)(F)F)c1 | 48* | 4 | 30* | 17 | 22 | 24* | 12 | 97*
COc1ccc(/C=C/C(=O)NC(=S)Nc2ccc(S(=O)(=O)Nc3ccc(OC)nn3)cc2)cc1 | -5 | 0 | 27* | -4 | 20 | -4 | -1 | -1
CC(=O)Nc1ccc(C(=O)Cn2c3[n+](c4c(F)c(F)ccc42)CCCCC3)cc1 | -12 | 0 | 3 | 0 | -4 | nt | nt | nt
O=C(Nc1ccc(OC(F)F)cc1)c1ncc(Cl)c(Cl)c1Cl | -5 | 1 | -1 | -4 | 8 | nt | nt | nt
O=C(Cn1ncc2c1-c1ccccc1OC2)Nc1ccc(Cl)cn1 | -6 | -1 | 13 | 4 | 19 | nt | nt | nt
CS(=O)(=O)c1sc2nc(-c3cccs3)cc(-c3ccccc3)c2c1N | 3 | -1 | 25* | 15 | 9 | 19 | 17 | 4
CC(=O)c1cccc(NS(=O)(=O)c2ccc(-c3cc(C)no3)s2)c1 | -4 | -1 | 1 | nt | -5 | nt | nt | nt
O=C1Cc2ccccc2C(=O)N1c1ccccc1 | -7 | 0 | 31* | nt | 24 | 42* | 46 | 6
COc1ccc(-c2cc(C(F)(F)F)c3c(N)c(C(=O)NCCSC)sc3n2)cc1 | 6 | 1 | 22* | nt | 4 | 74* | 73* | 14*
Cn1c(O)c(/C=N/NC(=O)c2cc3ccccc3cc2O)c2ccccc21 | 17 | -4 | 31* | nt | 7 | 23* | 16 | 25*
COC(=O)CSc1nc(N)c2c3c(sc2n1)C(c1ccccc1)SC(c1ccccc1)C3 (centres undefined) | 15 | -2 | 26* | -1 | 27 | -4 | -1 | 1
O=c1c2cc(C(F)(F)F)ccc2sn1-c1ccccc1 | -3 | -2 | 23* | nt | -4 | 26* | -5 | 58*
COC(=O)Nc1nc2c(C)cccc2s1 | -9 | -2 | 0 | -7 | 3 | nt | nt | nt
O=C1c2ccccc2NC(c2ccc(-c3ccc(C(F)(F)F)cc3)o2)N1O (centres undefined) | 4 | 4 | 24* | nt | 13 | 4 | 5 | 41*
Cc1ccsc1C(=O)OCC(=O)NC1CCCCC1 | -9 | 1 | 21* | nt | 5 | -5 | -5 | 0
COc1ccc(S(=O)(=O)N2CCOCC2)cc1NC(=O)CSc1nnc2n1CCCCC2 | -3 | -2 | -6 | nt | 6 | nt | nt | nt
CC(C(=O)Nc1ccc(F)cc1Cl)N1CCN(S(=O)(=O)c2cccs2)CC1 (centres undefined) | -7 | -1 | -2 | nt | 9 | nt | nt | nt
CC(C)(C)c1cc(NC(=O)c2c(F)cccc2Cl)n(-c2ccccc2)n1 | 1 | -2 | 23* | nt | 11 | 3 | 4 | 1
O=C(CCCc1ccccn1)c1cccc2ccccc12 | -7 | -1 | 7 | nt | -3 | nt | nt | nt
